Laboratory results from ChEMBL document CHEMBL1141427, “Antifungal amides from Piper scutifolium and Piper hoffmanseggianum” (2007).

Experiments:
[1] = system: Cladosporium cladosporioides; assay: Antifungal activity against Cladosporium cladosporioides after 72 hrs; type: functional
Summary of the method: (§1)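 TLC bioautography: compounds applied to TLC plates, sprayed with a fungal spore suspension in glucose and salt solution, incubated 72 h in darkness in a moistened chamber at 25 °C. Clear inhibition zones against a dark background read as the minimum amount (µg) inhibiting growth on the plate. Strains: C. cladosporioides SPC 140, C. sphaerospermum SPC 491. Nystatin and miconazole positive controls; ampicillin and chloramphenicol negative controls.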

[2] = system: Cladosporium sphaerospermum; assay: Antifungal activity against Cladosporium sphaerospermum after 72 hrs; type: functional; summary of the method: as §1

Compound | MIC [1] [µg] | MIC [2] [µg]
CC(=O)OC(C)(C)CNC(=O)/C=C/C=C/c1ccc2c(c1)OCO2 [CORCOVADINE] | 1 | 1
CC(=O)OC(C)(C)CNC(=O)/C=C\C=C/c1ccc2c(c1)OCO2 [ISOCORCOVADINE] | 2.5 | 1
CC(C)CNC(=O)/C=C\C=C/c1ccc2c(c1)OCO2 [ISOPIPERLONGUMININE] | 0.25 | 0.25
Clc1ccc(COC(Cn2ccnc2)c2ccc(Cl)cc2Cl)c(Cl)c1 (stereo not drawn) [MICONAZOLE] | 1 | 1
CC(C)CNC(=O)/C=C/C=C/c1ccc2c(c1)OCO2 [PIPERLONGUMININE] | 1 | 1
COc1c(OC)c(OC)c2c3c(cc4ccccc42)NC(=O)c13 [PIPEROLACTAM C] | 5 | 50
COc1ccc(C/C=C/C=C/C(=O)NCC(C)C)cc1 [PIPEROVATINE] | 1 | 1
CC(C)CNC(=O)/C=C/C=C\c1ccc2c(c1)OCO2 [SCUTIFOLAMIDE A] | 5 | 5
NYSTATIN | 1 | 1
